Measurements from ChEMBL document CHEMBL4354849, “[1,2,5]Oxadiazolo[3,4-b]pyrazine-5,6-diamine Derivatives as Mitochondrial Uncouplers for the Potential Treatment of Nonalcoholic Steatohepatitis” (J Med Chem, 2020).
Calls of active or inactive are those of the source. The rule behind the calls is not given here.

What was measured:
[1] = Induction of mitochondrial uncoupling in rat L6 cells assessed as oxygen consumption rate measured over 90 mins by oxygen consumption rate by seahorse assay; type: mitochondria, Mitochondria
L6 = assay: Induction of mitochondrial uncoupling in rat L6 cells assessed as oxygen consumption rate up to 50 uM measured over 90 mins by oxygen consumption rate by seahorse assay relative to <= 50 uM BAM15; conditions: Mitochondria
Method in brief: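 L6 rat myoblasts were seeded at 3.5 × 10⁴ cells/well and left to adhere overnight. Medium was switched to unbuffered DMEM with pyruvate and glutamine, pH 7.4, and cells were equilibrated 1 h at 37°C without CO₂. One concentration per well, 2 wells per condition, OCR followed over 90 min. The first three post-injection readings were averaged to build the dose curve. AUC above baseline was expressed relative to BAM15 run on each plate; EC50 came from a Hill fit with the bottom fixed at 100% baseline.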

Mus musculus [2] = assay: Induction of hyperglycemia in Stelic C57BL/6 mouse model of streptozotocin-induced NASH at 10 mg/kg/day, po for 21 days; type: organism-based; conditions: in vivo, 504 h
Mus musculus [3] = assay: Effect on liver weight in Stelic C57BL/6 mouse model of streptozotocin-induced NASH at 10 mg/kg/day, po for 21 days; type: ADME, organism-based; conditions: in vivo, 504 h
Mus musculus [4] = assay: Improvement in liver fibrosis in Stelic C57BL/6 mouse model of streptozotocin-induced NASH assessed as effect on liver Gfap mRNA expression at 10 mg/kg/day, po for 21 days; type: functional, organism-based
Mus musculus [5] = assay: Improvement in liver fibrosis in Stelic C57BL/6 mouse model of streptozotocin-induced NASH assessed as effect on plasma AST level at 10 mg/kg/day, po for 21 days; type: functional, organism-based
Mus musculus [6] = assay: Improvement in liver fibrosis in Stelic C57BL/6 mouse model of streptozotocin-induced NASH assessed as effect on liver Cd146 mRNA expression at 10 mg/kg/day, po for 21 days; type: functional, organism-based
Mus musculus [7] = assay: Effect on food intake in Stelic C57BL/6 mouse model of streptozotocin-induced NASH assessed as reduction in food intake at 10 mg/kg/day, po for 21 days; type: ADME, organism-based; parameters: scale not given: the % may be the effect or the level left; conditions: in vivo, 504 h
Mus musculus [8] = assay: Improvement in liver fibrosis in Stelic C57BL/6 mouse model of streptozotocin-induced NASH assessed as reduction in plasma triglyceride at 10 mg/kg/day, po for 21 days; type: functional, organism-based
Mus musculus [9] = assay: Improvement in liver fibrosis in Stelic C57BL/6 mouse model of streptozotocin-induced NASH assessed as increase in plasma cholesterol at 10 mg/kg/day, po for 21 days; type: functional, organism-based
Mus musculus [10] = assay: Improvement in liver fibrosis in Stelic C57BL/6 mouse model of streptozotocin-induced NASH assessed as liver fibrosis score at 10 mg/kg/day, po for 21 days by Picrosirius ed staining based assay (reference value: 0.91 +/- 0.25); type: functional
Mus musculus [11] = assay: Effect on ballooning in Stelic C57BL/6 mouse model of streptozotocin-induced NASH at 10 mg/kg/day, po for 21 days; type: ADME, organism-based; conditions: in vivo, 504 h
Mus musculus [12] = assay: Improvement in liver fibrosis in Stelic C57BL/6 mouse model of streptozotocin-induced NASH assessed as NAS score at 10 mg/kg/day, po for 21 days (reference value: 4.6 +/- 0.7); type: functional
Mus musculus [13] = assay: Effect on body weight in Stelic C57BL/6 mouse model of streptozotocin-induced NASH at 10 mg/kg/day, po for 21 days; type: ADME, organism-based; conditions: in vivo, 504 h

EC50 [1] [nM] | Activity (L6) [%] | SMILES | further results
830 | – | COc1cccc(Nc2nc3nonc3nc2Nc2ccccc2F)c1 | –
1100 | 53 | FC(F)(F)Oc1cccc(Nc2nc3nonc3nc2Nc2cccc(OC(F)(F)F)c2)c1 | –
> 100000 | 43 | COc1cccc(Nc2nc3nonc3nc2Nc2cccc(OC)c2)c1 | –
> 20000 | 59 | Cc1ccc(Nc2nc3nonc3nc2Nc2ccc(C)cc2)cc1 | –
1600 | 52 | COc1ccc(Nc2nc3nonc3nc2Nc2ccccc2F)cc1 | –
1500 | – | Cc1cccc(Nc2nc3nonc3nc2Nc2ccccc2F)c1 | –
2100 | – | Cc1ccc(Nc2nc3nonc3nc2Nc2ccccc2F)cc1 | –
2300 | – | Cc1ccccc1Nc1nc2nonc2nc1Nc1ccccc1C | –
2100 | 22 | Cc1cccc(Nc2nc3nonc3nc2Nc2cccc(C)c2)c1 | –
10100 | 45 | CCOc1cccc(Nc2nc3nonc3nc2Nc2cccc(OCC)c2)c1 | –
2200 | 65 | Fc1ccccc1Nc1nc2nonc2nc1Nc1ccccc1 | –
< 1000 | – | Fc1ccccc1Nc1nc2nonc2nc1Nc1cccc(C(F)(F)F)c1 | –
600 | 8 | Fc1ccccc1Nc1nc2nonc2nc1Nc1cccc(OC(F)(F)F)c1 | –
2200 | 28 | CCOc1cccc(Nc2nc3nonc3nc2Nc2ccccc2F)c1 | –
1100 | 58 | Cc1ccccc1Nc1nc2nonc2nc1Nc1ccccc1F | –
> 100000 | – | Cc1ccc(Nc2nc3nonc3nc2Nc2ccc(C)c(C)c2)cc1C | –

More lines, now with the values behind:

SMILES | EC50 [1] [nM] | Activity (L6) [%] | further results
COc1ccc(Nc2nc3nonc3nc2Nc2ccc(OC)cc2)cc1 | > 100000 | 14 | –
Fc1cc(I)ccc1Nc1nc2nonc2nc1Nc1ccc(I)cc1F | 8800 | – | –
FC(F)(F)c1ccccc1Nc1nc2nonc2nc1Nc1ccccc1C(F)(F)F | 1000 | 39 | –
Fc1cc(F)c(Nc2nc3nonc3nc2Nc2c(F)cc(F)cc2F)c(F)c1 | 1100 | – | –
Fc1ccccc1Nc1nc2nonc2nc1Nc1ccccn1 | 9000 | 20 | –
Fc1ccc(Nc2nc3nonc3nc2Nc2ccccc2F)cc1 | 2300 | 65 | –
Fc1ccccc1Nc1nc2nonc2nc1Nc1ccccc1OC(F)(F)F | 1700 | 67 | –
FC(F)(F)Oc1ccc(Nc2nc3nonc3nc2Nc2ccc(OC(F)(F)F)cc2)cc1 | < 5000 | 14 | –
Fc1ccccc1Nc1nc2nonc2nc1Nc1ccccc1C(F)(F)F | 1400 | 57 | –
CCCc1nc2c(C)cc(-c3nc4ccccc4n3C)cc2n1Cc1ccc(-c2ccccc2C(=O)O)cc1 [TELMISARTAN] | – | – | Activity (Mus musculus [2]): Toxic; Activity (Mus musculus [3]): Toxic; Activity (Mus musculus [4]): inactive; Activity (Mus musculus [5]): inactive; Activity (Mus musculus [6]): inactive; Activity (Mus musculus [7]): 23%; Activity (Mus musculus [8]): Active; Activity (Mus musculus [9]): Active; Activity (Mus musculus [10]): 0.6; Activity (Mus musculus [11]): Non-Toxic; Activity (Mus musculus [12]): 2.9; Activity (Mus musculus [13]): Toxic
CCOc1ccc(Nc2nc3nonc3nc2Nc2ccccc2F)cc1 | 3800 | – | –
Fc1ccccc1Nc1nc2nonc2nc1Nc1cccc(C(F)(F)F)c1F | < 370 | – | –
Fc1ccccc1Nc1nc2nonc2nc1Nc1ccc(OC(F)(F)F)cc1 | 1300 | – | –
Fc1ccccc1Nc1nc2nonc2nc1Nc1ccc(C(F)(F)F)cc1 | 270 | – | –
Fc1cc(Br)ccc1Nc1nc2nonc2nc1Nc1ccc(Br)cc1F | < 3000 | – | –
Fc1cc(C(F)(F)F)ccc1Nc1nc2nonc2nc1Nc1ccc(C(F)(F)F)cc1F | < 1000 | – | –

SMILES | EC50 [1] [nM] | Activity (L6) [%] | further results
Fc1ccc(Nc2nc3nonc3nc2Nc2ccccc2F)c(F)c1 | 300 | 22 | –
Fc1ccccc1Nc1nc2nonc2nc1Nc1cccc(F)c1F | 500 | 15 | –
CCc1ccc(Nc2nc3nonc3nc2Nc2ccc(CC)cc2)cc1 | 3900 | – | –
Fc1cc(F)cc(Nc2nc3nonc3nc2Nc2cc(F)cc(F)c2)c1 | < 1000 | – | –
Fc1ccccc1Nc1nc2nonc2nc1NCCC(F)(F)F | > 100000 | – | –
Fc1ccc(C(F)(F)F)cc1Nc1nc2nonc2nc1Nc1cc(C(F)(F)F)ccc1F | < 1000 | – | –
FC(F)(F)c1cc(Nc2nc3nonc3nc2Nc2cc(C(F)(F)F)cc(C(F)(F)F)c2)cc(C(F)(F)F)c1 | 6100 | – | –
CCOc1ccccc1Nc1nc2nonc2nc1Nc1ccccc1F | 5600 | 15 | –
Fc1cc(Nc2nc3nonc3nc2Nc2ccc(C(F)(F)F)c(F)c2)ccc1C(F)(F)F | 1700 | – | –
Fc1ccccc1Nc1nc2nonc2nc1NC1CCCCC1 | 13400 | – | –
Fc1ccccc1Nc1nc2nonc2nc1Nc1cc(C(F)(F)F)cc(C(F)(F)F)c1 | < 370 | – | –
Oc1ccc(F)c(Nc2nc3nonc3nc2Nc2ccccc2F)c1 | 30000 | 45 | –
FC(F)(F)c1cccc(Nc2nc3nonc3nc2Nc2cccc(C(F)(F)F)c2)c1 | 700 | 28 | –
FC(F)(F)Oc1ccc(Nc2nc3nonc3nc2Nc2ccc(OC(F)(F)F)c(Br)c2)cc1Br | 2200 | – | –
O=C(Nc1ccc(Nc2nc3nonc3nc2Nc2ccccc2F)cc1)C(F)(F)F | 4100 | – | –
C1CCC(Nc2nc3nonc3nc2NC2CCCC2)C1 | 45000 | 20 | –
